SMILES strings stand for the structures. Some results are limits rather than exact numbers.

By EC50 is commonly meant the concentration at which the effect is half-maximal. As a reminder, the hepatocyte CLint is the capacity of the preparation to metabolise the compound, expressed as a volume cleared per time. A lower hepatocyte CLint goes with greater metabolic stability. A word on the logD: it is lipophilicity at a set pH, counting ionised and neutral species.

Series [1] has as its system P. falciparum 3D7 parasites. Kind of series: P. falciparum 3D7 asexual-stage parasite LDH viability assay. Particulars: for EC50: Plasmodium falciparum, 3D7, 72 h, read-out: Control compound activity against 3D7 parasites, EC50, 3D7, LDH assay, 72 h, value (SD). In kind it is cell-based, Plasmodium falciparum.
Series [2] concerns P. berghei ANKA parasites expressing GFP. Kind of series: Peter's 4 day P. berghei mouse model. It is filed as in vivo. The settings on record: 10 mg/kg. The essentials: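 Swiss mice (four per group) were infected IV with 1 × 10^7 P. berghei ANKA GFPcon-infected erythrocytes from donor mice. Dosing was oral once daily for 4 days, starting 2 h post-infection: test compound at 20 mg/kg in 20% DMSO/60% propylene glycol/20% water, or chloroquine at 10 mg/kg in water. Day-4 parasitemia was measured as GFP+ cells per 100,000 events and by Giemsa smears, with reduction calculated against vehicle.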

Another series concerns Pf Dd2 parental line. The series can be described thus: 3H-hypoxanthine 72 h assay, Dd2 parental line. Particulars: Plasmodium falciparum, DD2, read-out: Pf Dd2 EC50, Dd2 parental line, 3H-hypoxanthine 72 h; average of two experiments. It is filed as cell-based.
Another series has as its system HepG2. Kind of series: HepG2 host cell viability in the liver stage panel. It is filed as cell-based. The settings on record: Homo sapiens, HepG2, 48 h, read-out: HepG2 EC50 (liver stage).
In series [3] the test system is Pf Dd2 strain with an I22L mutation in the Qi site cyt b. Kind of series: 3H-hypoxanthine 72 h assay, Dd2 cyt b. It is filed as cell-based, Plasmodium falciparum. The essentials:
(§1)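 Asexual blood-stage parasites in hypoxanthine-free RPMI 1640 with HEPES, NaHCO3, neomycin (100 μg/mL) and Albumax II (5 g/L). Infected blood (0.3% parasitemia, 2.5% hematocrit) was exposed to a 10-point serial dilution at 37 °C under 93% N2/4% CO2/3% O2. After 48 h, [3H]-hypoxanthine (0.5 μCi/well) was added for 24 h more. Scintillation cpm were normalised to untreated controls, and logit regression gave values as means of two experiments.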

A further series concerns P. berghei EEFs. Kind of series: Exoerythrocytic stage assay. In kind it is cell-based. The settings on record: Plasmodium berghei, 48 h, read-out: Pb liver stage EEFs EC50 (SD).
Series [4] concerns Pf Dd2 expressing ScDHODH. Kind of series: ScDHODH asexual-stage assay. In kind it is cell-based. Particulars: Plasmodium falciparum, DD2, 72 h, read-out: Dd2 ScDHODH EC50. In short, it runs like this: (§2)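 Parasites were sorbitol-synchronised one cycle before setup. Ring stages at 0.5% parasitemia and 2% hematocrit were plated onto twofold compound dilutions and incubated at 37 °C for 72 h. Cells were fixed in 0.25% glutaraldehyde (RT, 30 min), stained with 2.5× SYBR Green (37 °C, 30 min) and counted by flow cytometry. EC50 is the average of three independent experiments.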

Series [5] concerns mitochondrial electron transport chain of P. falciparum 3D7 asexual parasites. Kind of series: ETC biosensor / oxygen consumption rate. It is filed as cell-based, Plasmodium falciparum. The settings on record: compounds at 5 μM, malate as the energy source. The essentials: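 Magnet-purified trophozoite-infected RBCs were saponin-released (0.05%, 37 °C, 3 min) and washed. Parasites were suspended in MAS buffer with 25 mM malate and 0.002% digitonin and seeded at 5 × 10^6 per Cell-Tak-coated well (800g, 10 min). Seahorse XFe96 OCR was read at baseline, after test compound (5 μM final), after TMPD (0.2 mM) with ascorbate (2 mM), then after NaN3 (10 mM). Each cycle was 20 s mix, 1 min wait, 2.5 min measure.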

For series [6], the system named is Pf SB1-A6 strain with a CNV (∼2-fold) and a C276F mutation in DHODH. Kind of series: SB1-A6 asexual-stage assay. The settings on record: Plasmodium falciparum, 72 h, read-out: SB1-A6 EC50. In kind it is cell-based. The essentials: as §2
Series [7] in a line: Kinetic aqueous solubility. In kind it is physicochemical. Particulars: kinetic in PBS. In short, it runs like this: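 Miniaturised shake flask: test compound (200 μM) in PBS pH 7.4 was shaken at 600 rpm, 25 °C for 2 h, filtered, and the filtrate half-diluted in acetonitrile. Run in duplicate.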
The next series deals with RF12. The series can be described thus: 3H-hypoxanthine 72 h assay, RF12. In kind it is cell-based. Particulars: Plasmodium falciparum, read-out: Pf multidrug-resistant strain EC50 RF12.
The nature of series [8]: Hepatocyte stability, rat. In kind it is in vitro ADME. The settings on record: pooled rat hepatocytes. The essentials:
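Test compound (1 μM) in Krebs–Henseleit buffer was incubated with pooled rat hepatocytes (1 × 10^6 cells/mL) at 37 °C, 5% CO2, with samples from 0 to 90 min. Reactions were quenched with ice-cold acetonitrile and centrifuged, and supernatants were analysed by LC–MS/MS. Half-life and CLint were derived from parent remaining. Run in duplicate.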

A further series has as its system K1. The series can be described thus: 3H-hypoxanthine 72 h assay, K1. Particulars: Plasmodium falciparum, K1, read-out: Pf multidrug-resistant strain EC50 K1. In kind it is cell-based.
A further series has as its system 7G8. The series can be described thus: 3H-hypoxanthine 72 h assay, 7G8. In kind it is cell-based. Particulars: Plasmodium falciparum, 7G8, read-out: Pf multidrug-resistant strain EC50 7G8.
Series [9] deals with drug-resistant P. falciparum strains. The series can be described thus: Profiling against a selection of multidrug-resistant parasites. It is filed as cell-based, Plasmodium falciparum. The essentials: as §1
A further series can be described thus: LogD at pH 7.4. It is filed as physicochemical. The settings on record: 1-octanol/phosphate-buffered saline (1:1, v/v).
For another series, the system named is NF54. Kind of series: 3H-hypoxanthine 72 h assay, NF54. Particulars: Plasmodium falciparum, NF54, read-out: Pf multidrug-resistant strain EC50 NF54. It is filed as cell-based.
[10] abbreviates: 3D7 parasite EC50 compared to 17.

Turning to `CCn1cc(-c2nc(C)no2)c(=O)c2cc(F)c(N3CCC(CN4CCOCC4)CC3)cc21` [Compound 42, 1-Ethyl-6-fluoro-3-(3-methyl-1,2,4-oxadiazol-5-yl)-7-[4-(morpholinomethyl)-1-piperidyl]quinolin-4-one], the “fold less active than the benzyl analog 41” value in [1] (3D7 parasite EC50 compared to 41) was 30 fold.

In the case of `CCNC(=O)c1cn(CC)c2cc(N3CCC(C)CC3)c(F)cc2c1=O` [Compound 23, N,1-Diethyl-6-fluoro-7-(4-methyl-1-piperidyl)-4-oxo-quinoline-3-carboxamide], the “fold less active/potent than 17” value in series [1] (setting [10]) is “approximately 20 fold”.

As for `CCn1cc(-c2nc(C)no2)c(=O)c2cc(F)c(N3CCCC(C)C3)cc21` (centres unmarked) [Compound 34, 1-Ethyl-6-fluoro-3-(3-methyl-1,2,4-oxadiazol-5-yl)-7-(3-methyl-1-piperidyl)quinolin-4-one], the “fold less active/potent than 17” value in [1] (setting [10]) worked out at 5 fold.

With `CCN(CC)CCCC(C)Nc1ccnc2cc(Cl)ccc12` (centres unmarked) [CQ, chloroquine, reference compound], in series [2] (average for four mice on day 4), the “% parasitemia” value was 0.02%. For the same compound, the “% reduction in parasitemia” value in series [2] (versus the vehicle control, four mice, day 4) worked out at 99.8%. In addition, in [1], the EC50 worked out at 0.035 µM.

For `O=C(NCCN1CCCC1)c1cc(-c2ccc(CN3CCOCC3)cc2)nc2ccc(F)cc12` [DDD107498], in the series on Pf Dd2 parental line, the half-maximal effective concentration (EC50) came to 0.0004 µM.

As for `CCn1cc(-c2nc(C)no2)c(=O)c2cc(F)c(N3CCC(C(C)C)CC3)cc21` [Compound 39, 1-Ethyl-6-fluoro-7-(4-isopropyl-1-piperidyl)-3-(3-methyl-1,2,4-oxadiazol-5-yl)quinolin-4-one], the “fold less active/potent than 17” value in series [1] (setting [10]) was 2 fold.

Regarding `CC1(C)c2nc(-c3ccc(F)cc3)c(Nc3ccc(F)cc3)n2CCN1C(=O)CN` [KAF156], the EC50 in the series on Pf Dd2 parental line amounted to 0.008 µM.

`CCn1cc(C(N)=O)c(=O)c2cc(F)c(N3CCC(C)CC3)cc21` [Compound 22, 1-Ethyl-6-fluoro-7-(4-methyl-1-piperidyl)-4-oxo-quinoline-3-carboxamide]: the EC50 with HepG2 was over 50 µM; in the series with P. berghei EEFs, 0.024 µM. Also, in [3], the “difference in sensitivity between the ELQ-300 resistant Dd2 strain and the Dd2 parental strain” value is listed as “no difference in sensitivity”. Also, the “fold less active/potent than 17” value in [1] (setting [10]) is reported as “approximately 20 fold”.

Turning to `CCCC1CCN(c2cc3c(cc2F)c(=O)c(-c2nc(C)no2)cn3CC)CC1` [Compound 38, 1-Ethyl-6-fluoro-3-(3-methyl-1,2,4-oxadiazol-5-yl)-7-(4-propyl-1-piperidyl)quinolin-4-one], the “fold more potent than 17” value in [1] (setting [10]) is given as 2 fold.

For `Cc1cc(Nc2ccc(S(F)(F)(F)(F)F)cc2)n2nc(C(C)(F)F)nc2n1` [DSM265, reference compound], the figures for the 50% effective concentration (EC50) (in [4]; with Pf Dd2 parental line; in series [6]) were over 10 µM, 0.024 µM and over 10 µM, respectively. For the same compound, in series [5], the “effect on malate-dependent oxygen consumption rate (OCR)” value is listed as “had no effect”.

Regarding `C[C@H]1[C@H](OC(=O)CCC(=O)O)O[C@@H]2O[C@@]3(C)CC[C@H]4[C@H](C)CC[C@@H]1[C@@]24OO3` [artesunate, reference compound], the EC50 in [1] was determined as 0.008 µM.

Regarding `CS(=O)(=O)c1ccc(-c2cnc(N)c(-c3ccc(C(F)(F)F)nc3)c2)cc1` [MMV048], the half-maximal effective concentration (EC50) in the series on Pf Dd2 parental line amounted to 0.016 µM.

In the case of `CCn1cc(-c2nc(C)no2)c(=O)c2cc(F)c(N3CCN(C(C)=O)CC3)cc21` [Compound 33, 7-(4-Acetylpiperazin-1-yl)-1-ethyl-6-fluoro-3-(3-methyl-1,2,4-oxadiazol-5-yl)quinolin-4-one], the “effect on malate-dependent oxygen consumption rate (OCR)” value in series [5] was “does not affect the OCR”.

On to `O=C1C(O)=C([C@H]2CC[C@H](c3ccc(Cl)cc3)CC2)C(=O)c2ccccc21` [ATQ, atovaquone, reference compound], for which the half-maximal effective concentration (EC50) in series [4] is over 10 µM; with Pf Dd2 parental line, 0.001 µM; in [6] it was over 10 µM.

As for `CCn1cc(-c2nc(C)no2)c(=O)c2cc(F)c(N3CCC(c4ccccc4)CC3)cc21` [Compound 40, 1-Ethyl-6-fluoro-3-(3-methyl-1,2,4-oxadiazol-5-yl)-7-(4-phenyl-1-piperidyl)quinolin-4-one], in series [1] (setting [10]), the “fold less active/potent than 17” value worked out at 2 fold.

As for `CCOC(=O)c1cn(CC)c2cc(N3CCC(Cc4ccccc4)CC3)c(F)cc2c1=O` [Compound 43, Ethyl 7-(4-Benzyl-1-piperidyl)-1-ethyl-6-fluoro-4-oxo-quinoline-3-carboxylate], the “aqueous solubility pH 7.4” value in series [7] amounted to 10.4 μM. Also, the 50% effective concentration (EC50) was 0.005 µM in the series with RF12; 0.014 µM with K1; 0.015 µM with Pf Dd2 parental line; 0.012 µM in the series on 7G8; 0.017 µM with NF54. The same compound had an intrinsic clearance (hepatocyte CLint) at 1 μM in series [8] of over 92.4 µL/min/1e6 cells. In series [9], the “potency against each drug-resistant strain compared to the Dd2 and NF54 wild-type parasites” value is “equipotent”. The “difference in sensitivity between the ELQ-300 resistant Dd2 strain and the Dd2 parental strain” value in series [3] is “no difference in sensitivity”. The log distribution coefficient (logD) at 2 h in the series “LogD at pH 7.4” is 4.6.

The values above are taken from paper PMC10012268 (ACS Infectious Diseases, 2023).
